The target of data set [1] is purified deoxycytidine deaminase (dCDA) (Homo sapiens, UniProt P32320). Put plainly: Deoxycytidine deaminase activity. The class given is biochemical. The conditions noted are these: 37°C; for deamination as substrate of dCDA: 500 μM substrate, no inhibitor. A digest of the protocol: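 Purified dCDA (source not stated) run at 37°C with 500 μM dCyd or gemcitabine as substrate and 500 μM competing compound. Every run included a blank (no substrate or inhibitor) and a substrate-only control. Stopped after 15 or 25 min with 40% w/v TCA, then neutralised with trioctylamine/trichlorotrifluoroethane […]. Substrates and the deoxyuridine or difluorodeoxyuridine products measured by reversed-phase HPLC. Unpaired t-test.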
purified deoxycytidine deaminase (dCDA), sequence (P32320 whole entry): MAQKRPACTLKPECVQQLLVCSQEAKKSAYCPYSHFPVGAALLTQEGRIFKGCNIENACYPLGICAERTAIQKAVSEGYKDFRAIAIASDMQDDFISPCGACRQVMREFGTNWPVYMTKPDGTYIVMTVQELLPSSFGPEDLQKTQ

Data set [2] relates to L1210/L5 cells. Put plainly: Growth inhibition, cell counting, 72 h exposure. In kind it is cell-based, murine. The conditions noted are these: Mus musculus, L1210, 72 h. In a few lines:
(§1)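 Suspension cells in RPMI-1640 with 10% FCS. L5/L4A6 medium had 60 μM 2-mercaptoethanol and 250 ng/ml gentamicin; BCLO had 3.2 mM glutamine and gentamicin; Bara-C had 5% FCS plus 5% rat serum. Seeding: 50,000 (L5), 100,000 (L4A6), 150,000 (BCLO) or 175,000 (Bara-C) cells/well. Drug (final 2.10−10 to 10−3 M) added at plating; counted at 72 h. IC50 interpolated against 0%/100% controls.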

Data set [3] has as its system THX cells. Put plainly: Growth inhibition with or without nucleoside transport inhibitors. The settings on record: for IC50: Homo sapiens. The class given is cell-based, human. In a few lines:
(§2)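 Cells grown in suspension in RPMI-1640-based medium and plated at 2.5.105 cells/ml. NBMPR (100 μM) or dipyridamole (4 μg/ml) was present or absent, with serial dilutions of test compound or gemcitabine. Cells counted after 72 h. Growth set relative to plated cells (0%) and untreated 72 h cells (100%). IC50 read from a straight-line interpolated curve.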

Data set [4] deals with MOLT4 cells. The description is as above. The class given is cell-based, human. The settings on record: for IC50: Homo sapiens. In a few lines:
as §2

Data set [5] deals with PANC-1 pancreatic cancer xenograft. Put plainly: Xenograft testing, ip. In kind it is in vivo, nude mice. The conditions noted are these: PANC-1, ip every third day for five doses at MTD. In a few lines: (§3)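 Female BALB/c nude mice anaesthetised with propanidid 5 mg/10 g ip. Tumour fragments (~2 mm cubes) implanted sc in each flank. Treatment started at minimum diameter 4 mm (32 mm3): liposomal test compound or gemcitabine ip q3dx5 at MTD. RTV = Vx/V0 ×100, group median. T/C = treated/control RTV ×100; SGD counts doubling times gained. Deaths within 2 weeks after the last dose counted as toxic. Mann–Whitney U, p<0.05.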

Data set [6] has as its system THX malignant melanoma xenograft. Put plainly: Xenograft testing, ip. In kind it is in vivo, nude mice. The conditions noted are these: ip every third day for five doses at MTD. In a few lines:
as §3

The test system of data set [7] is MiaPaCa-2 pancreatic cancer xenograft. Put plainly: Xenograft testing, ip. In kind it is in vivo, nude mice. The conditions noted are these: MiaPaCa-2, ip every third day for five doses at MTD. A digest of the protocol:
as §3

In data set [8] the test system is C26-G cells (gemcitabine resistant). Put plainly: Growth inhibition, SRB assay, 72 h exposure. In kind it is cell-based, murine. The settings on record: Mus musculus. A digest of the protocol: (§4)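 Monolayer cells seeded on day 1 at 6,000 (A2780), 18,000 (AG6000) or 8,000 (C26-G) cells/well. Drug dilutions added on day 2, final 2.10−10 to […], from a 20 mM DMSO stock (DMSO ≤1%). After 72 h, fixed with ice-cold TCA for 60 min and stained with sulforhodamine B. Relative growth taken from OD versus control wells. IC50 interpolated from straight-line curves.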
A general note: Sulforhodamine B stains cellular protein and so reports cell mass.

The test system of data set [9] is human colon cancer xenograft Co6044. Put plainly: Xenograft testing, oral. In kind it is in vivo, nude mice.
The test system of data set [10] is AG6000 cells (gemcitabine resistant A2780 variant, dCK deficient). Put plainly: Growth inhibition, SRB assay, 72 h exposure. In kind it is cell-based. The settings on record: Homo sapiens, AG6000, 72 h. A digest of the protocol:
as §4

Data set [11] has as its system C26-A cells. Put plainly: Growth inhibition, SRB assay, 72 h exposure. In kind it is cell-based, murine. The conditions noted are these: Mus musculus.
In data set [12] the test system is H-146 small cell lung cancer xenograft. Put plainly: Xenograft testing, ip. In kind it is in vivo, nude mice. The conditions noted are these: H-146, ip at MTD. A digest of the protocol: as §3
Data set [13] concerns MOLT4/C8 cells. Put plainly: Growth inhibition with or without nucleoside transport inhibitors. The class given is cell-based. The conditions noted are these: Homo sapiens. In a few lines: as §2
The subject of data set [14] is LOX cells. The data set is described as above. The class given is cell-based. The settings on record: Homo sapiens. In a few lines: as §2
Data set [15] relates to L4A6 cells (cytarabine resistant L1210 variant). Put plainly: Growth inhibition, cell counting, 72 h exposure. The class given is cell-based, murine. The conditions noted are these: Mus musculus, L1210, 72 h. In a few lines:
as §1

In data set [16] the test system is MA-11 breast cancer xenograft. Put plainly: Xenograft testing, ip. The class given is in vivo, nude mice. The settings on record: MA-11, ip at MTD. In a few lines: as §3
Data set [17] concerns TAX II-1 malignant fibrous histiocytoma xenograft. Put plainly: Xenograft testing, ip. In kind it is in vivo, nude mice. The conditions noted are these: TAX II-1, ip at MTD. A digest of the protocol:
as §3

Data set [18] deals with A2780 cells. Put plainly: Growth inhibition, SRB assay, 72 h exposure. In kind it is cell-based. The settings on record: Homo sapiens, A2780, 72 h. A digest of the protocol: as §4
Setting [19] is: Co6044, oral, days 1, 4 and 7, 20 mg/kg.
Setting [20] is: Co6044, oral, days 1, 4 and 7, 40 mg/kg.

As for `Nc1ccn([C@H]2C[C@H](O)[C@@H](CO)O2)c(=O)n1` [dCyd, deoxycytidine], in data set [1], the “deamination as substrate of dCDA” value is given as 312 pmol/hr/μl enzyme.

Regarding `Nc1ccn([C@@H]2O[C@H](CO)[C@@H](O)C2(F)F)c(=O)n1` [gemcitabine, 2′,2′-difluorodeoxycytidine], the IC50 in data set [2] turned out to be 1.9 ± 0.6 nM; in data set [3] (+Dipyridamole 4 μg/ml) it was 310 ± 130 nM; in data set [3] (+NBMPR 100 μM), 150 ± 50 nM; in data set [3] (no transport inhibitor), 2.7 ± 0.7 nM; in [4] (MOLT-4, MOLT4, +Dipyridamole 4 μg/ml), 610 ± 260 nM; in data set [4] (MOLT-4, MOLT4, +NBMPR 100 μM), 820 ± 250 nM. In addition, the half-maximal inhibitory concentration (IC50) is 3 ± 3.3 nM in data set [4] (MOLT-4, MOLT4, no transport inhibitor); 20 ± 10 nM in data set [8]; 185000 ± 108000 nM in data set [10]; 16 ± 4 nM in data set [11]; 7620 ± 590 nM in [13] (Molt4/C8, MOLT4/C8, +Dipyridamole 4 μg/ml); 8310 ± 1200 nM in [13] (Molt4/C8, MOLT4/C8, +NBMPR 100 μM). The IC50 in [13] (Molt4/C8, MOLT4/C8, no transport inhibitor) came to 460 ± 120 nM; in data set [14] (+Dipyridamole 4 μg/ml) it was 610 ± 220 nM; in data set [14] (+NBMPR 100 μM), 1150 ± 60 nM; in [14] (no transport inhibitor) it was 4.7 ± 1 nM; in [15], 8800 ± 3600 nM; in data set [18] it was 1.5 ± 0.6 nM. Also, the “decrease in sensitivity by dipyridamole” value is 115 fold in [3] (4 μg/ml dipyridamole) and 203 fold in data set [4] (MOLT4, 4 μg/ml dipyridamole). Also, the “decrease in sensitivity by NBMPR” value in data set [3] (100 μM NBMPR) turned out to be 55 fold; in data set [4] (MOLT4, 100 μM NBMPR), 273 fold. The Deaths is recorded as 4/9 in [5], 7/7 in data set [7], 0/7 in data set [9] (setting [19]) and 5/7 in data set [9] (setting [20]). This compound yielded an SGD in data set [6] greater than 6.25. The entries for the “Weight loss (%)” value in data set [9] (setting [19]) and in [9] (setting [20]) were 0% and 1%, respectively. Also, in data set [9] (setting [20]), the “Maximal T/C (%)” value is recorded as 8%. Besides, the “toxicity (in words)” value in [9] (Co6044 bearing mice, oral, at similar doses as the ip administration) is listed as “very toxic”. Also, the “antitumor activity (in words)” value is “not active” in data set [12], “some activity” in data set [16] and “inactive” in [17]. For the same compound, the “dFdU formed when dCyd and gemcitabine were added simultaneously” value in data set [1] (500 μM each) is reported as 1,127 pmol/hr/μl enzyme. Moreover, the “deamination as substrate of dCDA” value in data set [1] was determined as 624 pmol/hr/μl enzyme.

The IC50 is the concentration at which inhibition is half-maximal. A high value points to a need for much substance.

(Values after article PMC3076580 (Investigational New Drugs, 2010).)
